# From ChEMBL document CHEMBL5113523, “Discovery of Cyclic Peptide Inhibitors Targeting PD-L1 for Cancer Immunotherapy” (J Med Chem, 2022)
# The source made the active and inactive calls. The rule behind the calls is not given here. Bridge positions count the residues as written; N and C are the ends. Peptide text beside a SMILES is read from it.
# What was measured:
# [1] = molecular target: Programmed cell death protein 1/Programmed cell death 1 ligand 1 (Mus musculus, UniProt Q9EP73); assay: Inhibition of mouse recombinant PD-1/PD-L1 interaction preincubated with compound for 2 hrs followed by PD-1 protein addition and measured after 1.5 hrs by inhibitor screening ELISA assay pair kit method; assay type: protein-complex assay
# Procedure, shortened: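 Plate-based ELISA. Mouse PD-L1 (100 ng) coated for 16 h at 4 °C, then blocked with 2% BSA for 1.5 h at 37 °C. Peptide added for 2 h at 37 °C, then biotinylated mouse PD-1 for 1.5 h. Detection with streptavidin-HRP and chromogenic substrate, stopped with 2N H2SO4; OD450 referenced to OD540. IC50 determined; mean ± SD, n = 3.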
# [2] = Production against apoptosis in human PBMC cells cocultured with DU-145 cells assessed as increase in IFNgamma level in CD4+ T cell at 10 uM measured after 24 hrs by FACScalibur flow cytometry (reference value: 1.3%); assay type: functional
# [3] = molecular target: Programmed cell death 1 ligand 1 (Homo sapiens) (UniProt Q9NZQ7); assay: Binding affinity to PD-L1 overexpressing in human MDA-MB-231 cells at 25 to 100 nM incubated for 1 hr by flow cytometry analysis; assay type: cell-based; details: dose 25-100 nM
# Procedure, shortened: (§1)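 Cells detached with enzyme-free dissociation buffer, suspended in PBS at 1×10^6 cells/mL, incubated with Cy5-labelled peptide at various concentrations for 1 h at 37 °C under slow rotation. Cells spun at 300g for 10 min, washed, resuspended in PBS and read by flow cytometry. PD-L1 knockout MDA-MB-231 served as the negative cell line. Mean ± SD, n = 3.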
# [4] = Stability of the compound in human serum assessed as drug degradation measured after 3 hrs by LC-MS/MS analysis; assay type: ADME, cell-free
# Procedure, shortened: (§2)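 Peptide incubated in 50% human serum at 37 °C. Aliquots taken at set time points up to 3 h and the intact peptide quantified by LC-MS/MS. Mean ± SD, n = 3.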
# [5] = Production against apoptosis in human PBMC cells cocultured with DU-145 cells assessed as reduction in apoptosis of T cells at 10 uM measured after 24 hrs by annexin V-FITC/PI staining based FACScalibur flow cytometry (reference value: 24.5%); assay type: functional; design: scale not given: the % may be the effect or the level left
# [6] = molecular target: Programmed cell death 1 ligand 1 (Homo sapiens) (UniProt Q9NZQ7); assay: Binding affinity to PD-L1 overexpressing in human DU-145 cells at 25 to 100 nM incubated for 1 hr by flow cytometry analysis; assay type: cell-based; details: dose 25-100 nM; procedure, shortened: as §1
# [7] = system: CT26; assay: Antitumor activity against mouse CT26 cells implanted in BALB/c mouse syngeneic model assessed as tumor growth inhibition at 0.5 mg/kg, ip administered daily starting from day 10 post inoculation and measured on day 18 (reference value: 0%); assay type: functional; details: CT26, 216 h, time 9 day, read-out: TGI
# Procedure, shortened: (§3)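 Balb/c mice (4 male + 4 female per group) implanted subcutaneously in right flank with ~1×10^6 CT26 cells; treatment began when tumors reached 200-250 mm3. Daily intraperitoneal dosing days 10–18, saline vehicle control group. Caliper volume = 1/2 × length × width2. TGI (%) = [1 − RTV treated/RTV control] × 100, RTV = day-18 volume / day-10 volume.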
# [8] = Toxicity in BALB/c syngenic mouse bearing CT26 cells assessed as improvement in animal survival at 0.5 mg/kg, ip administered daily starting from day 10 post inoculation and measured on day 18; assay type: organism-based; details: in vivo, 216 h, time 9 day
# Procedure, shortened: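 Male and female Balb/c mice (4 of each per group) with about 1×10^6 CT26 cells implanted subcutaneously in the right flank. Grouped when tumours reached 200-250 mm3. Dosed 0.5 mg/kg i.p. daily from day 10 to day 18; saline i.p. as negative control. Caliper volume = 1/2 × length × width². Survival curves recorded.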
# [9] = Production against apoptosis in human PBMC cells cocultured with DU-145 cells assessed as increase in IFNgamma level in CD8+ T cell at 10 uM measured after 24 hrs by FACScalibur flow cytometry (reference value: 1.3%); assay type: functional
# [10] = molecular target: Programmed cell death 1 ligand 1 (Homo sapiens) (UniProt Q9NZQ7); assay: Binding affinity to PD-L1 deficient in human MCF7 cells at 25 to 100 nM incubated for 1 hr by flow cytometry analysis; assay type: cell-based; details: dose 25-100 nM
# [11] = molecular target: T1, Programmed cell death protein 1/Programmed cell death 1 ligand 1 (Homo sapiens, UniProt Q9NZQ7); assay: Inhibition of human recombinant PD-1/PD-L1 interaction preincubated with compound for 2 hrs followed by PD-1 protein addition and measured after 1.5 hrs by inhibitor screening ELISA assay pair kit method; assay type: protein-complex assay
# Procedure, shortened: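 Plates coated with 100 ng recombinant human PD-L1 at 4°C for 16 h, washed with PBS pH 7.2-7.4, then blocked with 2% BSA for 1.5 h at 37°C. Peptides added at set concentrations for 2 h at 37°C, then biotinylated PD-1 for 1.5 h. Detection with streptavidin-HRP and chromogenic substrate, stopped with 2N H2SO4. A450 referenced to 540 nm. Mean ± SD, n = 3.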
# [12] = organism: Homo sapiens; assay: Antiproliferative activity against human DU-145 cells cocultured with PBMC cells at 10 uM incubated for 24 hrs by CellTiter-Glo luminescent cell viability assay; assay type: functional, cell-based
# [13] = system: CT26; assay: Antitumor activity against mouse CT26 cells implanted in BALB/c mouse syngeneic model at 0.5 mg/kg, ip administered daily starting from day 10 post inoculation and measured on day 18; assay type: functional, organism-based; details: time 9.0 day; procedure, shortened: as §3
# [14] = Stability of the compound in 50% human serum assessed as half life measured upto 200 mins by LC-MS/MS analysis; assay type: ADME, cell-free; procedure, shortened: as §2
# [15] = molecular target: T1, Programmed cell death protein 1/Programmed cell death 1 ligand 1; assay: Inhibition of human PD-1/PD-L1 interaction by surface plasmon resonance analysis; assay type: protein-complex assay
# Procedure, shortened: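 Competitive SPR with PD-1 immobilised on the chip. Various peptide concentrations were preincubated with human PD-L1 in running buffer, then injected. PD-L1 alone was injected as the control. Blocking was taken from the drop in SPR response relative to that control. Mean ± SD, n = 3.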
# [16] = Stability of the compound in human serum assessed as compound remaining measured after 3 hrs by LC-MS/MS analysis relative to control; assay type: ADME, cell-free; details: read-out: Stability; procedure, shortened: as §2
# Chain of Programmed cell death 1 ligand 1 (Homo sapiens) (Q9NZQ7 whole entry): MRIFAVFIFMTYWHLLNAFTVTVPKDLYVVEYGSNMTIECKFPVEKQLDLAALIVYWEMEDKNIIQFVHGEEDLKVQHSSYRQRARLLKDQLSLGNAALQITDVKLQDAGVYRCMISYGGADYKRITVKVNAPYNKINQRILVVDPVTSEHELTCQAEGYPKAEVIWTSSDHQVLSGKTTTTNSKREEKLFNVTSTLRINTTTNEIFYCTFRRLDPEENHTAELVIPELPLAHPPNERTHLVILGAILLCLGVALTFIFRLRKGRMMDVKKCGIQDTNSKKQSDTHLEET
# T1 sequence (Q15116 whole entry): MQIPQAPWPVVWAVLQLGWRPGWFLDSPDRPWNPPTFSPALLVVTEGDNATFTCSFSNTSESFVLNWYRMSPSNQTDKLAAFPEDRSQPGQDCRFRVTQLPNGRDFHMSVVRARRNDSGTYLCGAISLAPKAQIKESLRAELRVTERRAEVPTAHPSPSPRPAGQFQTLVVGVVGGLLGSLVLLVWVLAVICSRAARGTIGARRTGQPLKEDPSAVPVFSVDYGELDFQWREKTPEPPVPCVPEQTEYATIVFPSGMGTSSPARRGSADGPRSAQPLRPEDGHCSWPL
# T1 sequence (Q9NZQ7 whole entry): as the sequence (Q9NZQ7 whole entry) above
# Chain of Programmed cell death protein 1/Programmed cell death 1 ligand 1 (Mus musculus, UniProt Q9EP73) (Q9EP73 whole entry): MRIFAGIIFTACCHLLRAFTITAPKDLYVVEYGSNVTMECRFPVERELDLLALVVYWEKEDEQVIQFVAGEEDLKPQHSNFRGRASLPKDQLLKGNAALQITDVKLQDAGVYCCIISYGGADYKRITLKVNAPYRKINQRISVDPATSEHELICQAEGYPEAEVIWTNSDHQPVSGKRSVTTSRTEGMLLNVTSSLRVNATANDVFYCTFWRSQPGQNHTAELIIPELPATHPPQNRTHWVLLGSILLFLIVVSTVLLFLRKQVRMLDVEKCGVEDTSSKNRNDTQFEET
# Chain of Programmed cell death protein 1/Programmed cell death 1 ligand 1 (Mus musculus, UniProt Q9EP73) (Q02242 whole entry, further chain): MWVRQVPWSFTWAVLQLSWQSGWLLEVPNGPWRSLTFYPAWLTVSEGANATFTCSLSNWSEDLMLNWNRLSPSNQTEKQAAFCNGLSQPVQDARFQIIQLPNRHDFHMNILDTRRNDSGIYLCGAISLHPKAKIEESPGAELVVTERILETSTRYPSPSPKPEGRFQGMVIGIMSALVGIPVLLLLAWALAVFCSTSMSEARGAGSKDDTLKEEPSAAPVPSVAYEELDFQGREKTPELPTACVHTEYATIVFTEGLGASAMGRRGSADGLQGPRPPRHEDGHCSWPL
Compound,IC50 [1] [nM],Activity [2] [%],Activity [3],Drug degradation [4],Activity [5] [%],Activity [6],inhibition in vivo at 0.5 mg/kg [7] [%],Activity [8],Activity [9] [%],Activity [10],IC50 [11] [nM],Activity [12],Activity [13],half-life [14] [min],IC50 [15] [nM],remaining at 3 h [16] [%]
H-WHRSYYTWNLNT-OH,4280,1.5,Active,Active,14.5,Active,16.3,Non-Toxic,1.4,Active,,,,,,
CC(=O)N[C@H]1CSSC[C@@H](C(N)=O)NC(=O)[C@H](CC(N)=O)NC(=O)[C@H](CC(C)C)NC(=O)[C@H](CC(N)=O)NC(=O)[C@H](Cc2c[nH]c3ccccc23)NC(=O)[C@H]([C@@H](C)O)NC(=O)[C@H](Cc2ccc(O)cc2)NC(=O)[C@H](Cc2ccc(O)cc2)NC(=O)[C@H](CO)NC(=O)[C@H](CCCNC(=N)N)NC(=O)[C@H](Cc2c[nH]cn2)NC1=O (Ac-CHRSYYTWNLNC-NH2; disulfide 1-12),552,1.5,Active,,12.2,Active,60.6,Toxic,1.7,Active,180,Active,Active,38.1,119,
CC(=O)N[C@H]1CSSC[C@@H](C(=O)N[C@@H](Cc2c[nH]c3ccccc23)C(=O)N[C@@H](CC(N)=O)C(=O)N[C@@H](CC(C)C)C(=O)N[C@@H](CC(N)=O)C(=O)N[C@H](C(N)=O)[C@@H](C)O)NC(=O)[C@H](Cc2ccc(O)cc2)NC(=O)[C@H](Cc2ccc(O)cc2)NC(=O)[C@H](CO)NC(=O)[C@H](CCCNC(=N)N)NC(=O)[C@H](Cc2c[nH]cn2)NC1=O (Ac-CHRSYYCWNLNT-NH2; disulfide 1-7),464,1.3,Active,,10.6,Active,33,Toxic,1.5,Active,440,Active,Active,70.8,143,25
